Laboratory results reported in ChEMBL document CHEMBL4725282, “Discovery of a Conformationally Constrained Oxazolidinone with Improved Safety and Efficacy Profiles for the Treatment of Multidrug-Resistant Tuberculosis” (J Med Chem, 2020).
In brackets after ≈: the same amount, converted by molar mass. Activity calls are given as the source filed them. The rule behind the calls is not given here.

Tests used:
[1] = system: Mycobacterium tuberculosis; test: Antitubercular activity against Mycobacterium tuberculosis H37Rv incubated for 7 days by microplate alamar blue assay; type: functional; conditions: Mycobacterium tuberculosis, H37Rv, 168 h, time 7 day; read-out: MIC
Summary of the method: (§1)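 MIC determined by microplate alamar blue assay (MABA) following a published protocol.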

Vero = test: Cytotoxicity against African green monkey Vero cells assessed as reduction in cell viability measured after 48 hrs by MTT assay; type: cell-based; conditions: Chlorocebus sabaeus
Summary of the method: (§2)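 Cytotoxicity on Vero or HepG2 cells by MTT assay, run as previously reported.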

[2] = Inhibition of mitochondrial protein synthesis in rat H9c2 cells measured after 5 days by ELISA; type: cell-based; conditions: H9c2, 120 h
Summary of the method: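 H9C2 cells in DMEM with 10% FBS, seeded 1500/well. After 18 h, compound added at final 0.03–200 μM (3-fold series), then 5 days at 37 °C, 5% CO2; 0.5% DMSO negative control. MPS inhibition read by MitoBiogenesis In-Cell ELISA; IC50 calculated.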

[3] = Stability in CD-1 mouse liver microsome assessed as parent compound remaining at 1 uM measured after 30 mins in presence of NADPH by LC-MS/MS analysis; type: ADME; conditions: liver microsomes, read-out: Stabilty
Summary of the method: (§3)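 Liver microsomes (male CD-1 mouse or pooled human), 1 mg/mL protein, compound 1 µM, 37°C with shaking. Started with 1 mM NADPH or run without cofactor. Quenched with ice-cold ACN/MeOH containing internal standard. Parent quantified by LC-MS/MS; 30 min concentration normalised to time zero.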

[4] = Stability in CD-1 mouse liver microsome at 1 uM measured after 30 mins in absence of NADPH by LC-MS/MS analysis; type: ADME; conditions: microsomes, 0.5 h; summary of the method: as §3
[5] = system: Mycobacterium tuberculosis; test: Antitubercular activity against Mycobacterium tuberculosis isolate 12525 incubated for 7 days by microplate alamar blue assay; type: functional; conditions: isolate 12525, 168 h, time 7 day; summary of the method: as §1
HepG2 = test: Cytotoxicity against human HepG2 cells assessed as reduction in cell viability measured after 48 hrs by MTT assay; type: cell-based; conditions: HepG2, 48 h; summary of the method: as §2
[6] = biological target: T1, Amine oxidase [flavin-containing] A (Homo sapiens, UniProt P21397); test: Inhibition of recombinant human MAOA expressed in baculovirus infected insect cells using kynuramine as substrate measured after 20 mins by LC-MS/MS analysis
T1 sequence (P21397 whole entry): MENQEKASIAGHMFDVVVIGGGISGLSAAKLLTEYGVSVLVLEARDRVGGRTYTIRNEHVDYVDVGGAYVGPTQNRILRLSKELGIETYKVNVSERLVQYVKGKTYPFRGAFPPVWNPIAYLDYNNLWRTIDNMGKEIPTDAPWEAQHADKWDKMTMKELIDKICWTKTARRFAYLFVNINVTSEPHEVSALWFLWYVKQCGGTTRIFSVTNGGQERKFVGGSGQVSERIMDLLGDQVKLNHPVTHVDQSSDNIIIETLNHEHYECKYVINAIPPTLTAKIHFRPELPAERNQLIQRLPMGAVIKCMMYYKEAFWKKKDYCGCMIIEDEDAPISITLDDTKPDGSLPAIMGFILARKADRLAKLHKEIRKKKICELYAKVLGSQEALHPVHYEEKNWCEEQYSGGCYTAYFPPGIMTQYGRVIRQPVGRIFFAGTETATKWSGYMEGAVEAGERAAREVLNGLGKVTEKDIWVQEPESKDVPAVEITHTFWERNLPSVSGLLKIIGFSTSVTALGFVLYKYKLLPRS
Summary of the method: (§4)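 Recombinant human MAO-A or MAO-B (50 μg/mL) in 100 mM potassium phosphate pH 7.4 with 5 mM MgCl2. Kynuramine substrate at 50 μM (MAO-A) or 25 μM (MAO-B). […] 4-Hydroxyquinoline formation measured by LC-MS/MS versus vehicle; IC50 derived.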

[7] = biological target: T2, Amine oxidase [flavin-containing] B (Homo sapiens, UniProt P27338); test: Inhibition of recombinant human MAOB expressed in baculovirus infected insect cells using kynuramine as substrate measured after 20 mins by LC-MS/MS analysis; summary of the method: as §4
T2 sequence (P27338 whole entry): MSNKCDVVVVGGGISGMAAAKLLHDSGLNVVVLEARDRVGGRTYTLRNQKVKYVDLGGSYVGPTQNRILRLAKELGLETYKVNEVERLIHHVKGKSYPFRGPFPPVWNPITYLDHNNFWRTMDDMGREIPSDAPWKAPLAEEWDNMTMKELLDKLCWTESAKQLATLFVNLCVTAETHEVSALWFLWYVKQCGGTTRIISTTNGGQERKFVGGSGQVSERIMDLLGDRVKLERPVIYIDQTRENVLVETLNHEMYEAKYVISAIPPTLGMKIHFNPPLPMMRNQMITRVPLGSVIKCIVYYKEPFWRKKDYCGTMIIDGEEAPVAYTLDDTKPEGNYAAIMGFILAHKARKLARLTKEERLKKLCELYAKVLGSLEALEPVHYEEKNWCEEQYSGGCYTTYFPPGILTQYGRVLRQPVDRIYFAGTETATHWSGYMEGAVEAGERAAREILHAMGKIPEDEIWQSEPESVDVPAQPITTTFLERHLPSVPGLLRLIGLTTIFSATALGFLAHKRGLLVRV

[8] = system: Mycobacterium tuberculosis; test: (§5) Antitubercular activity against Mycobacterium tuberculosis H37Rv infected in Balb/c mouse assessed as reduction in lung bacterial burden at 25 to 100 mg/kg/day, po administered via gavage 5 times per week for 3 weeks starting from 10 days post-infection and measured 24 hrs post last dose; type: functional, organism-based; conditions: dose mg/kg/day 25-100, time 22.0 day
Summary of the method: (§6)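 Female SPF BALB/c mice, 6 per group, aerosol-infected with M. tuberculosis H37Rv to deposit 50-100 bacilli per lung. Compound suspended in 0.5% CMC, given by oral gavage from day 10 post-infection, 5 times per week for 3 weeks; controls got 0.5% CMC. Lungs harvested the day after the last dose, homogenised, diluted in HBSS, plated on 7H11 agar in duplicate, incubated 3 weeks at 37 °C. Result expressed as mean log10 CFU; t-test versus control.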

[9] = system: Mycobacterium tuberculosis; test: as §5, with “as” for “as reduction in”, “burden by measuring colony forming unit” for “burden”, “25” for “25 to 100”, “dose (reference value: 7.102 +/- 0.152 log10CFU)” for “dose”; type: functional; conditions: time 22 day; summary of the method: as §6
[10] = Toxicity in Mycobacterium tuberculosis H37Rv infected Balb/c mouse assessed as change in body weight at 25 mg/kg/day, po administered via gavage 5 times per week for 3 weeks starting from 10 days post-infection (reference value: 21.29 +/- 0.84 g); type: organism-based; conditions: in vivo, 504 h, time 21 day
[11] = system: Mycobacterium tuberculosis; test: as §5, with “as” for “as reduction in”, “burden by measuring colony forming unit” for “burden”, “at” for “at 25 to”, “dose (reference value: 7.102 +/- 0.152 log10CFU)” for “dose”; type: functional; conditions: time 22 day; summary of the method: as §6
[12] = Toxicity in Mycobacterium tuberculosis H37Rv infected Balb/c mouse assessed as change in body weight at 100 mg/kg/day, po administered via gavage 5 times per week for 3 weeks starting from 10 days post-infection (reference value: 21.29 +/- 0.84 g); type: organism-based; conditions: in vivo, 504 h, time 21 day
[13] = system: Mycobacterium tuberculosis; test: Antitubercular activity against Mycobacterium tuberculosis H37Rv infected in Balb/c mouse assessed as reduction in lung bacterial burden at 50 to 100 mg/kg/day, po administered via gavage 5 times per week for 3 weeks starting from 10 days post-infection and measured 24 hrs post last dose; type: functional, organism-based; conditions: dose mg/kg/day 50-100, time 22.0 day; summary of the method: as §6

| Compound | MIC [1] | IC50 (Vero) | IC50 [2] | remaining at 0.5 h, 1 µM [3] | Stabilty [4] | MIC [5] | IC50 (HepG2) | IC50 [6] | IC50 [7] | Activity [8] | Activity [9] | Activity [10] | Activity [11] | Activity [12] | Activity [13] |
| --- | --- | --- | --- | --- | --- | --- | --- | --- | --- | --- | --- | --- | --- | --- | --- |
| CC(=O)NC[C@H]1CN(c2ccc(N3CCSCC3)c(F)c2)C(=O)O1 [SUTEZOLID] | 0.1 µg/mL (≈ 0.283 µM) | > 64 µg/mL | 8.17 µM | 54.8% | Stable | 0.06 µg/mL (≈ 0.17 µM) | > 64 µg/mL | 13 µM | 0.7 µM |  |  |  |  |  |  |
| CC(=O)NC[C@@H]1OC(=O)N2c3cc(F)c(N4CCSCC4)cc3OC[C@@H]12 |  |  |  |  |  |  |  |  |  | Active |  |  |  |  |  |
| NNC(=O)c1ccncc1 [ISONIAZID] | 0.03 µg/mL (≈ 0.219 µM) |  |  |  |  | > 10 µg/mL |  |  |  |  | 1.929 log10CFU | 21.3 g |  |  |  |
| CC(=O)NC[C@H]1CN(c2ccc(N3CCOCC3)c(F)c2)C(=O)O1 [LINEZOLID] | 0.32 µg/mL (≈ 0.949 µM) |  | 7.98 µM | 111% | Stable | 0.23 µg/mL (≈ 0.682 µM) |  |  |  |  |  |  | 4.136 log10CFU | 20.83 g | Active |
